ChEMBL document CHEMBL4732148 (Eur J Med Chem, 2021)
Activity calls are given as the source filed them. The rule behind the calls is not given here.

How the values were obtained:
Hepatitis C virus [1] = test: Antiviral activity against HCV infected in human Huh-7 cells assessed as reduction in viral replication measured after 48 hrs by luciferase reporter gene assay; assay type: functional, organism-based, Hepacivirus hominis; details: Huh-7, 48 h
In short: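 Replicon-bearing Huh7 cells seeded at 10,000/well and allowed to attach for 24 h at 37 °C. Triplicate biological wells then treated 48 h with compound in DMEM, 10% FBS, 0.5% DMSO final. Bright-Glo luminescence expressed relative to untreated cells. IC50 from a four-parameter logistic fit.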

[2] = Cytotoxicity against human Huh-7 cells assessed as reduction in cell viability measured after 48 hrs by celltiter-glo assay; assay type: cell-based; details: read-out: TC50
[3] = Ratio of gemcitabine TC50 to test compound TC50 for cytotoxicity against human BXPC-3 cells assessed as reduction in cell viability; assay type: cell-based
[4] = Stability in pH 8 aqueous buffer assessed as parent compound remaining at 200 uM measured after 4 hrs by UV spectrophotometry; assay type: physicochemical; details: read-out: Stabilty
In short: (§1)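 Compound diluted to […] in aqueous buffers at pH 1.0, 2.0, 4.0, 6.0 or 8.0 and held 4 h at 40 °C. Intact prodrug separated by reverse-phase HPLC. 260 nm peak area after incubation compared with untreated prodrug, giving % remaining.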

[5] = Stability in pH 2 aqueous buffer assessed as parent compound remaining at 200 uM measured after 4 hrs by UV spectrophotometry; assay type: physicochemical; details: read-out: Stabilty; in short: as §1
[6] = Toxicity in human Huh-7 cells assessed as reduction in cell viability measured after 96 hrs by celltiter-glo assay; assay type: cell-based; details: read-out: TC50
[7] = Cytotoxicity against human BXPC-3 cells assessed as reduction in cell viability measured after 96 hrs by celltiter-glo assay; assay type: cell-based; details: read-out: TC50
[8] = Stability in pH 6 aqueous buffer assessed as parent compound remaining at 200 uM measured after 4 hrs by UV spectrophotometry; assay type: physicochemical; details: read-out: Stabilty; in short: as §1
[9] = Stability in pH 4 aqueous buffer assessed as parent compound remaining at 200 uM measured after 4 hrs by UV spectrophotometry; assay type: physicochemical; details: read-out: Stabilty; in short: as §1
[10] = Cytotoxicity against HEK293 cells assessed as reduction in cell viability measured after 96 hrs by celltiter-glo assay; assay type: cell-based; details: human, read-out: TC50
[11] = Ratio of gemcitabine TC50 to test compound TC50 for cytotoxicity against human MCF7 cells assessed as reduction in cell viability; assay type: cell-based
[12] = Cytotoxicity against human MCF7 cells assessed as reduction in cell viability measured after 96 hrs by celltiter-glo assay; assay type: cell-based; details: read-out: TC50
HepG2 = test: Cytotoxicity against human HepG2 cells assessed as reduction in cell viability measured after 96 hrs by celltiter-glo assay; assay type: functional; details: read-out: TC50 (the source's name)
[13] = Stability in pH 1 aqueous buffer assessed as parent compound remaining at 200 uM measured after 4 hrs by UV spectrophotometry; assay type: physicochemical; details: read-out: Stabilty; in short: as §1
Hepatitis C virus [14] = test: Antiviral activity against HCV infected in human Huh-7 cells assessed as reduction in viral replication at 25 to 1000 nM measured after 48 hrs in presence of cytidine by luciferase reporter gene assay; assay type: functional, organism-based; details: Hepacivirus hominis, dose 25-1000 nM
In short: (§2)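 Huh7 cells carrying an HCV luciferase replicon, grown in DMEM with 10% FBS and G418. Cells treated 48 h continuously with compound at 25–1,000 nM, either alone or together with 50 µM cytidine or 2′-deoxycytidine. Luciferase activity read in lysates. Three biological replicates, SD.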

Hepatitis C virus [15] = test: Antiviral activity against HCV infected in human Huh-7 cells assessed as reduction in viral replication at 25 to 1000 nM measured after 48 hrs in presence of deoxycytidine by luciferase reporter gene assay; assay type: functional, organism-based; details: Hepacivirus hominis, dose 25-1000 nM; in short: as §2
Hepatitis C virus [16] = test: Antiviral activity against HCV infected in human Huh-7 cells assessed as reduction in viral replication at 500 nM measured after 24 to 30 hrs by luciferase reporter gene assay; assay type: functional, Hepacivirus hominis; set-up: scale not given: the % may be the effect or the level left; details: time 24-30 hrs
In short: (§3)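 Huh7 luciferase replicon cells treated with 500 nM compound or mock for up to 48 h. Cells were lysed at various times and the lysates snap-frozen in liquid nitrogen. All lysates were then assayed for luciferase together.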

Hepatitis C virus [17] = test: Antiviral activity against HCV infected in human Huh-7 cells assessed as reduction in viral replication at 500 nM measured after 48 hrs by luciferase reporter gene assay; assay type: functional, organism-based; details: Hepacivirus hominis; in short: as §3
[18] = Cytotoxicity against human Huh-7 cells assessed as reduction in cell viability measured after 48 hrs in presence of ENT1 inhibitor NBTI […]; assay type: cell-based; details: with NBTI (ENT1 inhibitor; concentration not stated), read-out: TC50
Hepatitis C virus [19] = test: Ratio of IC50 for antiviral activity against HCV infected in human Huh-7 cells assessed as reduction in viral replication preincubated for 2 hrs followed by replacement with fresh culture medium and measured after 46 hrs by luciferase reporter gene assay to IC50 for antiviral activity against HCV infected in human Huh-7 cells assessed as reduction in viral replication measured after 48 hrs by …; assay type: functional, Hepacivirus hominis
Hepatitis C virus [20] = test: Antiviral activity against HCV infected in human Huh-7 cells assessed as reduction in viral replication preincubated for 2 hrs followed by replacement with fresh culture medium and measured after 46 hrs by luciferase reporter gene assay; assay type: functional, organism-based, Hepacivirus hominis
In short: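 HCV luciferase-replicon Huh7 cells were seeded at 10,000 cells/well and allowed 24 h to attach. Three biological replicates were exposed to graded compound in DMEM/10% FBS/0.5% DMSO for 2 h only, then the medium was replaced with fresh growth medium for 46 h at 37 °C.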

| Structure (SMILES) | IC50 (Hepatitis C virus [1]) | CC50 at 48 h [2] | also measured |
| --- | --- | --- | --- |
| O=C(Nc1ccn([C@@H]2O[C@H](CO)[C@@H](O)C2(F)F)c(=O)n1)c1ccc2c(c1)C(=O)c1ccccc1C2=O | 12.8 nM | 249 µM |  |
| COC(=O)N[C@H](C(=O)N1CCC[C@H]1c1ncc(-c2ccc(-c3ccc(-c4cnc([C@@H]5CCCN5C(=O)[C@@H](NC(=O)OC)C(C)C)[nH]4)cc3)cc2)[nH]1)C(C)C | 0.031 nM |  |  |
| O=C(Nc1ccn([C@@H]2O[C@H](CO)[C@@H](O)C2(F)F)c(=O)n1)c1ccc2c(c1)OCCO2 | 127 nM | 855 µM | selectivity ratio [3]: ≤ 620; remaining at 4 h, 200 µM [4]: 100%; remaining at 4 h, 200 µM [5]: 100%; CC50 at 96 h [6]: 3.3 µM; CC50 at 96 h [7]: 1.2 µM; remaining at 4 h, 200 µM [8]: 100%; remaining at 4 h, 200 µM [9]: 100%; CC50 at 96 h [10]: 5.6 µM; selectivity ratio [11]: ≤ 24; CC50 at 96 h [12]: 1.4 µM; CC50 (HepG2): 1.1 µM; remaining at 4 h, 200 µM [13]: 71% |
| O=C(Nc1ccn([C@@H]2O[C@H](CO)[C@@H](O)C2(F)F)c(=O)n1)C1Cc2ccccc2C1 | 10 nM | > 500 µM |  |
| O=C(Nc1ccn([C@@H]2O[C@H](CO)[C@@H](O)C2(F)F)c(=O)n1)c1ccc(Cl)cc1Cl | 77.5 nM | > 100 µM |  |
| O=C(Nc1ccn([C@@H]2O[C@H](CO)[C@@H](O)C2(F)F)c(=O)n1)c1ccc2c(c1)CCO2 | 145 nM | 954 µM |  |
| O=C(Nc1ccn([C@@H]2O[C@H](CO)[C@@H](O)C2(F)F)c(=O)n1)c1ccc2c(c1)CCCC2 | 86 nM | 132 µM |  |
| COc1cc(OC)cc(C(=O)Nc2ccn([C@@H]3O[C@H](CO)[C@@H](O)C3(F)F)c(=O)n2)c1 | 73.4 nM | 962 µM | CC50 at 96 h [6]: 18.5 µM; Activity (Hepatitis C virus [14]): inactive; CC50 at 96 h [10]: 4 µM; Activity (Hepatitis C virus [15]): inactive; selectivity ratio [11]: ≤ 24; CC50 at 96 h [12]: 1.6 µM; CC50 (HepG2): 3 µM |
| O=C(Nc1ccn([C@@H]2O[C@H](CO)[C@@H](O)C2(F)F)c(=O)n1)c1ccc2ccccc2c1 | 126 nM | 125 µM |  |
| O=C(Nc1ccn([C@@H]2O[C@H](CO)[C@@H](O)C2(F)F)c(=O)n1)c1ccc2c(c1)OCCCO2 | 91.5 nM | 881 µM |  |
| COc1cccc(OC)c1C(=O)Nc1ccn([C@@H]2O[C@H](CO)[C@@H](O)C2(F)F)c(=O)n1 | 451 nM | 4580 µM |  |
| O=C(Nc1ccn([C@@H]2O[C@H](CO)[C@@H](O)C2(F)F)c(=O)n1)c1ccc(Cl)c(Cl)c1 | 17.4 nM | > 100 µM |  |
| O=C(Nc1ccn([C@@H]2O[C@H](CO)[C@@H](O)C2(F)F)c(=O)n1)c1ccc2c(c1)OC(F)(F)O2 | 46.4 nM | 188 µM |  |
| COc1ccc2cc(C(=O)Nc3ccn([C@@H]4O[C@H](CO)[C@@H](O)C4(F)F)c(=O)n3)ccc2c1 | 93.5 nM | 168 µM |  |
| O=C(Nc1ccn([C@@H]2O[C@H](CO)[C@@H](O)C2(F)F)c(=O)n1)c1cc(Cl)cc(Cl)c1 | 25.5 nM | 110 µM | remaining at 4 h, 200 µM [4]: 35.4%; remaining at 4 h, 200 µM [5]: 82%; CC50 at 96 h [6]: 4.2 µM; remaining at 4 h, 200 µM [8]: 99.6%; Activity (Hepatitis C virus [14]): inactive; Activity (Hepatitis C virus [16]): 50%; remaining at 4 h, 200 µM [9]: 98.4%; CC50 at 96 h [10]: 1.2 µM; Activity (Hepatitis C virus [15]): inactive; selectivity ratio [11]: ≤ 24; CC50 at 96 h [12]: 0.33 µM; Activity (Hepatitis C virus [17]): Active; CC50 (HepG2): 0.6 µM; remaining at 4 h, 200 µM [13]: 35% |
| COc1c(Cl)cc(C(=O)Nc2ccn([C@@H]3O[C@H](CO)[C@@H](O)C3(F)F)c(=O)n2)cc1Cl | 19.3 nM | > 100 µM |  |
| Cc1cc2c(cc1C(=O)Nc1ccn([C@@H]3O[C@H](CO)[C@@H](O)C3(F)F)c(=O)n1)OCCO2 | 1690 nM | 626 µM |  |
| O=C(Nc1ccn([C@@H]2O[C@H](CO)[C@@H](O)C2(F)F)c(=O)n1)c1cccc2c1CCCC2 | 161 nM | 92 µM |  |
| O=C(Nc1ccn([C@@H]2O[C@H](CO)[C@@H](O)C2(F)F)c(=O)n1)c1ccc(Cl)cc1 | 37.6 nM | 138 µM |  |
| O=C(Nc1ccn([C@@H]2O[C@H](CO)[C@@H](O)C2(F)F)c(=O)n1)c1ccc2c(c1)OCO2 | 59.8 nM | 470 µM | CC50 at 48 h [18]: 440 µM; selectivity ratio [3]: ≤ 620; remaining at 4 h, 200 µM [4]: 92%; remaining at 4 h, 200 µM [5]: 100%; CC50 at 96 h [6]: 7 µM; CC50 at 96 h [7]: 0.72 µM; remaining at 4 h, 200 µM [8]: 100%; Ratio IC50 (Hepatitis C virus [19]): 51; remaining at 4 h, 200 µM [9]: 100%; CC50 at 96 h [10]: 4.1 µM; selectivity ratio [11]: ≤ 24; CC50 at 96 h [12]: 1.2 µM; IC50 (Hepatitis C virus [20]): 3.1 µM; CC50 (HepG2): 2.8 µM; remaining at 4 h, 200 µM [13]: 64% |
| O=C(Nc1ccn([C@@H]2O[C@H](CO)[C@@H](O)C2(F)F)c(=O)n1)c1ccc2cc(Br)ccc2c1 | 185 nM | 74 µM |  |
| CCc1ccc(C(=O)Nc2ccn([C@@H]3O[C@H](CO)[C@@H](O)C3(F)F)c(=O)n2)cc1 | 58.4 nM | 490 µM | CC50 at 48 h [18]: 360 µM |
| O=C(Nc1ccn([C@@H]2O[C@H](CO)[C@@H](O)C2(F)F)c(=O)n1)c1ccc2c(c1)CCC2 | 58.6 nM | 378 µM |  |
| O=C(Nc1ccn([C@@H]2O[C@H](CO)[C@@H](O)C2(F)F)c(=O)n1)c1c(Br)ccc2c1OCO2 | 340 nM | 2210 µM |  |
| CC1(C)Cc2ccc(C(=O)Nc3ccn([C@@H]4O[C@H](CO)[C@@H](O)C4(F)F)c(=O)n3)cc2O1 | 177 nM | 1160 µM |  |
| COc1ccc(C(=O)Nc2ccn([C@@H]3O[C@H](CO)[C@@H](O)C3(F)F)c(=O)n2)cc1 | 60 nM | 572 µM |  |
| Cc1ccc(C(=O)Nc2ccn([C@@H]3O[C@H](CO)[C@@H](O)C3(F)F)c(=O)n2)cc1 | 43.1 nM | 329 µM | CC50 at 48 h [18]: 240 µM |
| O=C(Nc1ccn([C@@H]2O[C@H](CO)[C@@H](O)C2(F)F)c(=O)n1)c1cc2c(cc1[N+](=O)[O-])OCO2 | 46.7 nM | > 500 µM |  |
